Test results reported in ChEMBL document CHEMBL2412990, “Synthesis and pharmacological evaluation of new N-phenylpiperazine derivatives designed as homologues of the antipsychotic lead compound LASSBio-579” (Eur J Med Chem, 2013).
The source made the active and inactive calls. The rule behind the calls is not given here.

How the values were obtained:
[1] = tested on: Mus musculus; assay: Toxicity in CF1 mouse assessed as effect on locomotor activity measuring number of crossings at 1 to 3 mg/kg, ip administered 30 mins prior ketamine challenge measured for 20 mins post challenge; type: organism-based; parameters: dose 1-3 mg/kg, route intraperitoneal; details: in vivo
[2] = tested on: Mus musculus; assay: Antipsychotic activity in ip dosed CF1 mouse assessed as prevention of ketamine-induced hyperlocomotion compound administered 30 mins prior ketamine challenge measured for 20 mins post challenge; type: functional, organism-based
Method in brief: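 Mice were pretreated (reference drug orally after 2 h fast; test compound i.p.) and placed in the arena centre. Ketamine 10 mg/kg s.c. was given 30 min later. A blinded observer counted total square crossings over 20 min in a dimly lit room. n = 7–8. Analysed by one-way ANOVA with Newman-Keuls post hoc test.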

[3] = tested on: Mus musculus; assay: Antipsychotic activity in ip dosed CF1 mouse assessed as prevention of apomorphine-induced climbing behaviour compound administered 30 mins prior apomorphine challenge measured 5 to 30 mins post challenge; type: functional, organism-based
Method in brief: (§1)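 Adult male mice, 25–35 g, dosed i.p. at 10 ml/kg, then placed in wire-bar cages for 30 min. Apomorphine 4 mg/kg s.c. followed. Climbing was scored 0–4 for 1 min at 5, 10, 15, 20, 25 and 30 min; the climbing index is the sum of scores. n = 7–9. Analysed by one-way ANOVA with Newman-Keuls post hoc test.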

[4] = biological target: 5-hydroxytryptamine receptor 2A (Rattus norvegicus) (UniProt P14842); assay: Antagonist activity at 5HT2A receptor in rat brain cortical membranes assessed as inhibition of [3H]-ketanserin binding to receptor after 15 mins by competition assay in absence of GTP; type: cell membranes
Method in brief: (§2)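 Rat cortical membranes, 150 µg protein, with 1 nM [3H]-ketanserin and 100 nM prazosin in 50 mM Tris-HCl pH 7.4, 37 °C, 15 min. Non-specific binding was defined with ketanserin. For the GTP shift, paired competition curves were run without and with guanylyl nucleotide (0.1 mM Gpp(NH)p or 1 mM GTP).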

[5] = biological target: 5-hydroxytryptamine receptor 2A (Rattus norvegicus) (UniProt P14842); assay: Antagonist activity at 5HT2A receptor in rat brain cortical membranes assessed as inhibition of [3H]-ketanserin binding to receptor after 15 mins by competition assay in presence of GTP; type: cell membranes; method in brief: as §2
[6] = tested on: Alpha-2 adrenergic receptor (Rattus norvegicus); assay: Antagonist activity at alpha2 adrenoreceptor in rat brain cortical membranes assessed as inhibition of [3H]-RX821002 binding to receptor after 45 mins by competition assay in absence of GTP
[7] = tested on: Alpha-2 adrenergic receptor (Rattus norvegicus); assay: Antagonist activity at alpha2 adrenoreceptor in rat brain cortical membranes assessed as inhibition of [3H]-RX821002 binding to receptor after 45 mins by competition assay in presence of GTP
[8] = tested on: Mus musculus; assay: Antipsychotic activity in CF1 mouse assessed as prevention of apomorphine-induced climbing behaviour at 0.1 to 10 mg/kg, ip administered 30 mins prior apomorphine challenge measured 5 to 30 mins post challenge; type: functional, organism-based; method in brief: as §1

Chain of 5-hydroxytryptamine receptor 2A (Rattus norvegicus) (P14842 whole entry): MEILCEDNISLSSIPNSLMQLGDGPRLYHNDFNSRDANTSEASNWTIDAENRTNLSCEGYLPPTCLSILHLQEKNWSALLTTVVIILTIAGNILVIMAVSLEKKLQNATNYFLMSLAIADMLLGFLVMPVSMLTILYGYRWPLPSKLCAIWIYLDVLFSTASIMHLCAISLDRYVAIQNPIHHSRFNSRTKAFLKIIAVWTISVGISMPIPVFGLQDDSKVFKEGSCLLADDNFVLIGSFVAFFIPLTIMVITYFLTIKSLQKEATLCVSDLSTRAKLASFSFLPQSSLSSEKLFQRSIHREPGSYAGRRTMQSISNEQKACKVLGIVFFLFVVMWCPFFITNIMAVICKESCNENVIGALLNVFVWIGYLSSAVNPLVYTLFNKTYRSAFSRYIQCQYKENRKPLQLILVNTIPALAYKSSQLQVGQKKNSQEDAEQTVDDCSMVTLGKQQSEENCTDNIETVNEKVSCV

Structure (SMILES) | Activity [1] | Activity [2] | Activity [3] | inhibition [4] | inhibition [5] | inhibition [6] | inhibition [7] | Activity [8]
Clc1ccc(-n2cc(CCCCN3CCN(c4ccccc4)CC3)cn2)cc1 | Non-toxic | Dose-dependent effect | Dose-dependent effect | Active | Active | Active | Active | –
Clc1ccc(-n2cc(CN3CCN(c4ccccc4)CC3)cn2)cc1 | – | – | – | – | – | – | – | Active
